Here are results for two molecules from ChEMBL document CHEMBL1909503, “Protective effects of luteolin against apoptotic liver damage induced by D-galactosamine/lipopolysaccharide in mice” (2011).

The source made the active and inactive calls. The calls are words filed in the database; no cut-off is given here.

In assay [1] the test system is Mus musculus. Briefly: Hepatoprotective activity in ICR mouse assessed as reduction in GalN/LPS-induced mortality at 200 mg/kg, ip administered 1 hr prior to GalN/LPS challenge measured after 24 hrs of GalN/LPS injection. In kind it is functional, organism-based. Also on record: dose 200 mg/kg; scale not given: the % may be the effect or the level left. The essentials: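 Male ICR mice (25–30 g), fasted overnight with water ad libitum. Pretreatment ip, suspended in 10% Tween 80–saline, 1 h before ip GalN (700 mg/kg) plus E. coli 026:B6 LPS (10 μg/kg) in PBS. Survival monitored for 24 h after GalN/LPS; 15 mice per group.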

The subject of assay [2] is Mus musculus. Briefly: Hepatoprotective activity in ip dosed ICR mouse assessed as reduction in GalN/LPS-induced mortality at 200 mg/kg, ip administered 1 hr prior to GalN/LPS challenge measured after 24 hrs of GalN/LPS injection. On the set-up: dose 200 mg/kg. The format is functional, organism-based. The essentials: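 15 male ICR mice per group received compound (25–200 mg/kg) in 10% Tween 80–saline ip 1 h before ip GalN 700 mg/kg plus E. coli 026:B6 LPS 10 μg/kg in PBS; survival monitored over 24 h after challenge.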

The test system of assay [3] is Mus musculus. Briefly: Hepatoprotective activity in GalN/LPS -stimulated ICR mouse assessed as decrease in Bid expression level at 200 mg/kg, ip administered 1 hr prior to GalN/LPS challenge measured after 3 hrs of GalN/LPS injection by Western blotting. Also on record: dose 200 mg/kg. In kind it is functional, organism-based. The method in brief:
(§1)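 Male ICR mice (25–30 g), fasted overnight, water ad libitum. Compound suspended in 10% Tween 80–saline, given ip 1 h before ip GalN (700 mg/kg) plus E. coli 026:B6 LPS (10 μg/kg) in PBS. Liver homogenized in lysis buffer; 10 μg protein per lane on 10% SDS-PAGE, semidry transfer to nitrocellulose, blocked in 5% skim milk/TBS. Overnight 4 °C primary antibody; β-actin reference. 8–10 mice per group.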
On the technique in general: Immunoblotting shows a protein as a band on a membrane.

Assay [4] concerns Mus musculus. Briefly: Hepatoprotective activity in GalN/LPS-stimulated ICR mouse assessed as decrease in ratio of phosphorylated Bim EL protein expression level at 200 mg/kg, ip administered 1 hr prior to GalN/LPS challenge measured after 3 hrs of GalN/LPS injection by Western blotting. The format is functional, organism-based. On the set-up: dose 200 mg/kg. The method in brief:
as §1

Assay [5] has as its system Mus musculus. Briefly: Hepatoprotective activity in GalN/LPS -stimulated ICR mouse assessed as decrease in caspase-8 activity at 200 mg/kg, ip administered 1 hr prior to GalN/LPS challenge measured after 8 hrs of GalN/LPS injection relative to control. The format is functional. On the set-up: scale not given: the % may be the effect or the level left. The following applies: route intraperitoneal. The essentials: (§2)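 Liver taken 8 h after GalN (700 mg/kg)/LPS (10 μg/kg) ip, homogenized in 25 mM Tris, 5 mM MgCl2, 1 mM EGTA with protease inhibitors; 40000g supernatant, 10 mM DTT added. 30 μg protein preincubated 15 min at room temperature in HEPES/EDTA/NaCl/Triton/DTT buffer, then 200 μM peptide substrate (DEVD for caspase-3, IETD for caspase-8) at 37 °C; fluorescence (400/490 nm) read at 120 min; expressed as % of control.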

For assay [6], the system named is Mus musculus. Briefly: Hepatoprotective activity in GalN/LPS -stimulated ICR mouse assessed as suppression of cytochrome c level at 200 mg/kg, ip administered 1 hr prior to GalN/LPS challenge measured after 8 hrs of GalN/LPS injection by Western blotting. In kind it is functional, organism-based. Also on record: dose 200 mg/kg. The essentials: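 Male ICR mice; compound in 10% Tween 80–saline ip 1 h before ip GalN 700 mg/kg/LPS 10 μg/kg; liver taken 8 h later. Cytosolic fraction prepared by NE-PER extraction. 50 μg cytosolic protein run on 12% SDS-PAGE, blotted to nitrocellulose, blocked with 5% nonfat milk/PBS, probed 1 h at room temperature with monoclonal anti-cytochrome c, β-actin as reference, HRP secondary. 8–10 mice per group.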

The test system of assay [7] is Mus musculus. Briefly: Hepatoprotective activity in GalN/LPS -stimulated ICR mouse assessed as suppression of TRADD expression level at 200 mg/kg, ip administered 1 hr prior to GalN/LPS challenge measured after 3 hrs of GalN/LPS injection by Western blotting. In kind it is functional, organism-based. Also on record: dose 200 mg/kg. The method in brief: as §1
Assay [8] concerns Mus musculus. Briefly: Hepatoprotective activity in GalN/LPS -stimulated ICR mouse assessed as decrease in serum alanine amino transferase level at 200 mg/kg, ip administered 1 hr prior to GalN/LPS challenge measured after 8 hrs of GalN/LPS injection. The note with it: route intraperitoneal. In kind it is functional. The essentials: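 Fasted male ICR mice given compound ip in 10% Tween 80–saline 1 h before ip GalN (700 mg/kg)/LPS (10 μg/kg) in PBS. Blood sampled 8 h after challenge; serum ALT measured with an automatic analyzer, reported in U/L. 8–10 mice per group.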

The subject of assay [9] is Mus musculus. Briefly: Hepatoprotective activity in GalN/LPS -stimulated ICR mouse assessed as decrease in caspase-3 activity at 200 mg/kg, ip administered 1 hr prior to GalN/LPS challenge measured after 8 hrs of GalN/LPS injection relative to control. In kind it is functional. Also on record: scale not given: the % may be the effect or the level left. The note with it: route intraperitoneal. The method in brief: as §2

Assay [10] deals with Mus musculus. Briefly: Hepatoprotective activity in GalN/LPS -stimulated ICR mouse assessed as decrease in serum TNFalpha level at 200 mg/kg, ip administered 1 hr prior to GalN/LPS challenge measured after 1 hr of GalN/LPS injection by ELISA. The note with it: route intraperitoneal. In kind it is functional. The essentials: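 Male ICR mice dosed ip (10% Tween 80–saline) 1 h before ip GalN 700 mg/kg plus LPS 10 μg/kg. Serum TNF-α quantified 1 h after challenge by mouse ELISA kit following kit instructions. 8–10 mice per group.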

For assay [11], the system named is Mus musculus. Briefly: Hepatoprotective activity in GalN/LPS -stimulated ICR mouse assessed as decrease in Bax expression level at 200 mg/kg, ip administered 1 hr prior to GalN/LPS challenge measured after 3 hrs of GalN/LPS injection by Western blotting. In kind it is functional, organism-based. Also on record: dose 200 mg/kg. The essentials: as §1
The test system of assay [12] is Mus musculus. Briefly: Hepatoprotective activity in GalN/LPS -stimulated ICR mouse assessed as reduction in phosphorylated JNK p-46 expression level at 200 mg/kg, ip administered 1 hr prior to GalN/LPS challenge measured after 3 hrs of GalN/LPS injection by Western blotting. The format is functional, organism-based. On the set-up: dose 200 mg/kg. The method in brief:
as §1

The test system of assay [13] is Mus musculus. Briefly: Hepatoprotective activity in GalN/LPS -stimulated ICR mouse assessed as reduction in number of apoptotic hepatocytes at 200 mg/kg, ip administered 1 hr prior to GalN/LPS by TUNEL assay. In kind it is functional, organism-based. Also on record: dose 200 mg/kg. The following applies: Hepatocyte. The method in brief:
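Liver sections from male ICR mice pretreated ip 1 h before GalN (700 mg/kg)/LPS (10 μg/kg). Apoptotic hepatocytes detected with an in situ TUNEL kit; TUNEL-positive cells counted microscopically across 200 histological fields.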

In assay [14] the test system is Mus musculus. Briefly: Hepatoprotective activity in GalN/LPS -stimulated ICR mouse assessed as reduction in phosphorylated JNK p-54 expression level at 200 mg/kg, ip administered 1 hr prior to GalN/LPS challenge measured after 3 hrs of GalN/LPS injection by Western blotting. The format is functional, organism-based. Also on record: dose 200 mg/kg. The essentials: as §1

The subject of assay [15] is Mus musculus. Briefly: Hepatoprotective activity in GalN/LPS -stimulated ICR mouse assessed as decrease in ratio of phosphorylated BimL protein expression level at 200 mg/kg, ip administered 1 hr prior to GalN/LPS challenge measured after 3 hrs of GalN/LPS injection by Western blotting. The format is functional, organism-based. Also on record: dose 200 mg/kg. The method in brief: as §1

For SILYMARIN, the Activity in the assay on Mus musculus [1] was 13.3%.

In the case of `O=c1cc(-c2ccc(O)c(O)c2)oc2cc(O)cc(O)c12` [LUTEOLIN], the Activity entry in the assay with Mus musculus [2] is “Dose-dependent effect”; in the assay on Mus musculus [5] it was 176.8%; with Mus musculus [8], 1059 U/L; in the assay on Mus musculus [9], 251.7%; in the assay on Mus musculus [10], 574.2 pg/mL. For the same molecule, the inhibition entry in the assay with Mus musculus [3], with Mus musculus [4], in the assay with Mus musculus [6], in the assay with Mus musculus [7], in the assay with Mus musculus [11] and in the assay on Mus musculus [12] was “Active” in each case. The inhibition entry in the assay with Mus musculus [14] and in the assay with Mus musculus [15] was “Active” each time. In addition, the outcome in the assay with Mus musculus [13] was Active.
